Converted amounts (≈) assume the structure as drawn. The source made the active and inactive calls. No cut-off for these calls is given here.
Assays:
[1] = AUC in Staphylococcus epidermidis ATCC 27626 infected Wistar rat tissue cage fluid at 25 mg/kg, ip measured on day 4; type: ADME, organism-based; design: dose 25 mg/kg, route intraperitoneal
Staphylococcus aureus [2] = test: Antimicrobial activity against stationary phase culture of […] Staphylococcus aureus ATCC 29213 by macrodilution method; type: functional
How it was run: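 Macrodilution MIC and MBC. MIC: lowest concentration inhibiting macroscopic growth. MBC: lowest concentration killing 99.9% of the initial inoculum. Log-phase cultures were used, and MBC was also determined in stationary phase. Subcultures were streaked down the plate centre and left to dry before spreading, to avoid carryover.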

Staphylococcus aureus [3] = test: Antimicrobial activity against […] Staphylococcus aureus ATCC 29213 tissue cage Wistar rat infected model assessed as bacterial load reduction at 25 mg/kg, ip bid treated for 7 days measured 24 hrs after last dose (reference value: 6.8 +/-0.8 logCFU/ml); type: functional; conditions: route intraperitoneal
[4] = Ratio of Cmax in Wistar rat tissue cage fluid to MIC for Staphylococcus epidermidis ATCC 27626 at 25 mg/kg, ip measured on day 4; type: functional; conditions: route intraperitoneal
[5] = Ratio of AUC in Wistar rat tissue cage fluid to MIC for Staphylococcus epidermidis ATCC 27626 at 25 mg/kg, ip measured on day 4; type: functional; conditions: route intraperitoneal
[6] = AUC in Staphylococcus epidermidis ATCC 27626 infected Wistar rat serum at 25 mg/kg, ip measured on day 4; type: ADME, organism-based; design: dose 25 mg/kg, route intraperitoneal
[7] = Cmax in Staphylococcus epidermidis ATCC 27626 infected Wistar rat tissue cage fluid at 25 mg/kg, ip measured on day 4; type: ADME, organism-based; design: dose 25 mg/kg, route intraperitoneal
Staphylococcus aureus [8] = test: Bactericidal activity against log phase culture of […] Staphylococcus aureus ATCC 29213 at 8 times MIC; type: functional, organism-based
How it was run: (§1)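 24-h killing curves in log phase using subinhibitory and clinically available concentrations, single drug or with rifampin. Bactericidal activity is a ≥3-log10 CFU/ml fall from the initial inoculum at 24 h.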

Staphylococcus aureus [9] = test: (§2) Antimicrobial activity against […] Staphylococcus aureus ATCC 29213 tissue cage Wistar rat infected model assessed as bacterial load reduction at 100 mg/kg/day, ip treated for 7 days measured 24 hrs after last dose (reference value: 6.8 +/-0.8 logCFU/ml); type: functional; conditions: route intraperitoneal
[10] = AUC in Escherichia coli ATCC 35218 infected Wistar rat tissue cage fluid at 100 mg/kg/day, ip measured on day 4; type: ADME, organism-based; design: route intraperitoneal
[11] = AUC in Escherichia coli ATCC 35218 infected Wistar rat tissue cage fluid at 50 mg/kg/day, ip measured on day 4; type: ADME, organism-based; design: route intraperitoneal
[12] = Cmax in Escherichia coli ATCC 35218 infected Wistar rat tissue cage fluid at 50 mg/kg/day, ip measured on day 4; type: ADME, organism-based, Interstitial fluid; design: dose 50 mg/kg/day, route intraperitoneal
Staphylococcus aureus [13] = test: as §2, with “14” for “7”, “7.2 +/- 0.6” for “6.8 +/-0.8”, “logCFU/ml) co-treated with 25 mg/kg rifampin, ip bid” for “logCFU/ml)”; type: functional
[14] = AUC in Escherichia coli ATCC 35218 infected Wistar rat serum at 100 mg/kg/day, ip measured on day 4; type: ADME, organism-based; design: route intraperitoneal
[15] = AUC in Escherichia coli ATCC 35218 infected Wistar rat serum at 50 mg/kg/day, ip measured on day 4; type: ADME, organism-based; design: route intraperitoneal
Staphylococcus aureus [16] = test: (§3) Antimicrobial activity against methicillin-resistant Staphylococcus aureus ATCC 29213 tissue cage Wistar rat infected model assessed as bacterial load reduction at 50 mg/kg/day, ip treated for 7 days measured 24 hrs after last dose (reference value: 6.8 +/-0.8 logCFU/ml); type: functional; conditions: route intraperitoneal
Staphylococcus aureus [17] = test: Antimicrobial activity against […] Staphylococcus aureus ATCC 29213 at 2 times MIC in presence of rifampin; type: functional, organism-based; how it was run: as §1
[18] = Cmax in Escherichia coli ATCC 35218 infected Wistar rat tissue cage fluid at 100 mg/kg/day, ip measured on day 4; type: ADME, organism-based, Interstitial fluid; design: dose 100 mg/kg/day, route intraperitoneal
Staphylococcus aureus [19] = test: as §2, with “coverslip” for “tissue cage”, “14” for “7”, “5.4 +/- 1” for “6.8 +/-0.8”, “logCFU/ml) co-treated with 25 mg/kg rifampin, ip bid” for “logCFU/ml)”; type: functional
Staphylococcus aureus [20] = test: as §3, with “logCFU/ml) co-treated with 25 mg/kg rifampin, ip bid” for “logCFU/ml)”; type: functional
Staphylococcus aureus [21] = test: as §2, with “logCFU/ml) co-treated with 25 mg/kg rifampin, ip bid” for “logCFU/ml)”; type: functional
Staphylococcus aureus [22] = test: Antimicrobial activity against […] Staphylococcus aureus ATCC 29213 tissue cage Wistar rat infected model assessed as bacterial load reduction at 100 mg/kg/day, ip treated for 14 days measured 24 hrs after last dose (reference value: 7.2 +/- 0.6 logCFU/ml); type: functional; conditions: route intraperitoneal
Staphylococcus aureus [23] = test: Antimicrobial activity against […] Staphylococcus aureus ATCC 29213 coverslip Wistar rat infected model assessed as bacterial load reduction at 100 mg/kg/day, ip treated for 14 days measured 24 hrs after last dose (reference value: 5.4 +/- 1 logCFU/ml); type: functional; conditions: route intraperitoneal

## CO[C@H]1/C=C/O[C@@]2(C)Oc3c(C)c(O)c4c(O)c(c(/C=N/N5CCN(C)CC5)c(O)c4c3C2=O)NC(=O)/C(C)=C\C=C\[C@H](C)[C@H](O)[C@@H](C)[C@@H](O)[C@@H](C)[C@H](OC(C)=O)[C@@H]1C [RIFAMPIN]
[1]
  AUC: 304 µg·h/mL
Staphylococcus aureus [2]
  MBC: 4 µg/mL (≈ 4.86 µM)
Staphylococcus aureus [3]
  log10CFU/ml: 6.9
[4]
  Ratio: 440
[5]
  Ratio: 20260
[6]
  AUC: 277 µg·h/mL
[7]
  Cmax: 6600 ng/mL
Staphylococcus aureus [8]
  Activity: Active

## C[C@H]1COc2c(N3CCN(C)CC3)c(F)cc3c(=O)c(C(=O)O)cn1c23.C[C@H]1COc2c(N3CCN(C)CC3)c(F)cc3c(=O)c(C(=O)O)cn1c23.O [LEVOFLOXACIN]
Staphylococcus aureus [9]
  log10CFU/ml: 6.74
[10]
  AUC: 117 µg·h/mL
Staphylococcus aureus [2]
  MBC: > 8 µg/mL
[11]
  AUC: 68 µg·h/mL
[12]
  Cmax: 6000 ng/mL
Staphylococcus aureus [13]
  log10CFU/ml: 3.37
[14]
  AUC: 106 µg·h/mL
[15]
  AUC: 77 µg·h/mL
Staphylococcus aureus [16]
  log10CFU/ml: 6.4
Staphylococcus aureus [17]
  inhibition: inactive
[18]
  Cmax: 12000 ng/mL
Staphylococcus aureus [19]
  log10CFU/ml: 3.36
Staphylococcus aureus [20]
  log10CFU/ml: 6.7
Staphylococcus aureus [21]
  log10CFU/ml: 6.74
Staphylococcus aureus [22]
  log10CFU/ml: 2.9
Staphylococcus aureus [23]
  log10CFU/ml: 2.24

Source: ChEMBL document CHEMBL1687713 (Antimicrob Agents Chemother, 2008)
